Measured values taken from ChEMBL document CHEMBL4004806, “Cyclocurcumin, an Antivasoconstrictive Constituent of Curcuma longa (Turmeric)” (J Nat Prod, 2017).

Tests used:
[1] = biological target: T1, Voltage-gated L-type calcium channel (Rattus norvegicus, UniProt P22002+Q02485+P27732); test: Inhibition of L-type calcium channel in Sprague-Dawley rat aortic rings assessed as reduction in phenylephrine-induced vasoconstriction preincubated with aortic rings followed by phenylephrine addition
Outline: (§1)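 Rat aortic rings in organ baths of Krebs-Ringer (pH 7.4, 95% O2/5% CO2, 37 °C) pretreated with compound. Contraction was then started by cumulative phenylephrine, serotonin or 60 mM K+. Isometric tension recorded by force transducer and expressed as percent of a prior 90 mM K+ contraction. Mean ± SEM, ≥3 independent experiments, ANOVA/Duncan or t test.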

[2] = biological target: T1, Voltage-gated L-type calcium channel; test: Irreversible inhibition of 5-HT activated L-type calcium channel-mediated vasoconstriction in Sprague-Dawley rat aortic rings at 15 uM preincubated with aortic rings followed by 5-HT addition and subsequent compound wash out measured after 4 hrs
Outline: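 Rat aortic rings in organ baths of Krebs-Ringer solution (pH 7.4, 37 °C, gassed with 95% O2/5% CO2). Rings were pretreated with compound, then contracted with 5-HT (reading I). Buffer was washed out, and 5-HT contraction was re-measured 4 h later (reading II). Isometric tension was recorded and expressed as percent of the 90 mM K+ contraction. Mean ± SEM, ≥3 independent experiments.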

[3] = biological target: T1, Voltage-gated L-type calcium channel; test: Inhibition of L-type calcium channel in endothelium-denuded Sprague-Dawley rat aortic rings assessed as reduction in 5-HT-induced vasoconstriction at 5 to 25 uM preincubated with aortic rings followed by 5-HT addition; outline: as §1
[4] = biological target: T1, Voltage-gated L-type calcium channel; test: Reversible inhibition of 5-HT activated L-type calcium channel-mediated vasoconstriction in Sprague-Dawley rat aortic rings at 25 uM preincubated with aortic rings followed by 5-HT addition and subsequent compound wash out measured after 4 hrs
Outline: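 Organ-bath aortic rings (Krebs-Ringer, 37 °C) treated with compound, and a 5-HT contraction recorded. Buffer was washed out and the 5-HT contraction measured again 4 h later. Tension expressed relative to a 90 mM K+ response. Mean ± SEM, ≥3 independent experiments.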

[5] = biological target: T1, Voltage-gated L-type calcium channel; test: Inhibition of L-type calcium channel in Sprague-Dawley rat aortic rings assessed as reduction in Bay K8644-induced vasoconstriction preincubated with aortic rings followed by Bay K8644 addition
Outline: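 Aortic rings in organ baths (37 °C, 95% O2/5% CO2) pretreated with compound. Contraction was elicited by Bay K8644 (10−6 M) in 15 mM K+ buffer, pH 7.4, containing 0.026 mM EDTA. Tension expressed as percent of a prior 90 mM K+ response. Mean ± SEM, ≥3 independent experiments.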

Aorta [6] = test: Cytotoxicity against Sprague-Dawley rat aortic rings assessed as non-specific tissue damage after 24 hrs by TUNEL assay; assay type: tissue-based
Outline: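 Aortic rings kept in MEM with 100 U/mL penicillin and 100 μg/mL streptomycin, exposed to compound or vehicle for 24 h at 37 °C in 95% air/5% CO2. Sections quenched with 0.3% H2O2, digested with 20 μg/mL Proteinase K, TdT-labelled with digoxigenin-dUTP for 1 h at 37 °C. Detection by HRP anti-digoxigenin (30 min, room temperature) and DAB, hematoxylin counterstain. Mean ± SEM, ≥3 independent experiments.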

[7] = biological target: T1, Voltage-gated L-type calcium channel; test: Inhibition of L-type calcium channel in Sprague-Dawley rat aortic rings assessed as reduction in 5-HT-induced vasoconstriction at 5 to 25 uM preincubated with aortic rings followed by 5-HT addition; outline: as §1
[8] = biological target: T1, Voltage-gated L-type calcium channel; test: Inhibition of L-type calcium channel in Sprague-Dawley rat aortic rings assessed as reduction in phenylephrine-induced vasoconstriction at 25 uM preincubated with aortic rings followed by phenylephrine addition; outline: as §1
[9] = biological target: T1, Voltage-gated L-type calcium channel; test: Inhibition of L-type calcium channel in Sprague-Dawley rat primary VSMC assessed as reduction in 5-HT-induced calcium influx preincubated for 30 mins followed by 5-HT addition by Fura-2-AM dye based confocal microscopic method
Outline: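 Enzymatically isolated rat aortic VSMCs on coverslips pretreated with compound for 30 min. Cells loaded 60 min with 1 μM fura-2/AM in PSS (pH 7.4) with 1% BSA, then superfused with PSS at 2 mL/min at 33 °C. Serotonin-evoked calcium rise imaged by 40× oil-objective fluorescence microscopy. Mean ± SEM, ≥3 experiments.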

[10] = biological target: T1, Voltage-gated L-type calcium channel; test: Inhibition of L-type calcium channel in Sprague-Dawley rat primary VSMC assessed as reduction in 5-HT-induced MLC phosphorylation preincubated for 30 mins followed by 5-HT addition measured after 10 mins by Western blot method
Outline: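 Primary VSMCs were released from rat aorta with collagenase and elastase. Cells pretreated with compound for 30 min, then stimulated with 10−5 M serotonin for 10 min. Lysed in RIPA with protease/phosphatase inhibitors, and pMLC and total MLC detected by SDS-PAGE Western blot with chemiluminescent imaging. Mean ± SEM, ≥3 experiments.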

[11] = biological target: T1, Voltage-gated L-type calcium channel; test: Inhibition of 60 mM K+ activated L-type calcium channel-mediated vasoconstriction in Sprague-Dawley rat aortic rings preincubated followed by 60 mM K+ addition; outline: as §1
Aorta [12] = test: Cytotoxicity against Sprague-Dawley rat aortic rings assessed as non-specific tissue damage at 5 to 25 uM after 30 mins by LDH release assay; assay type: tissue-based; details: 0.5 h
Outline: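 Aortic rings exposed to compound for 30 min, then medium aliquots collected. Aliquot incubated in Tris-EDTA-NADH buffer (0.17 mM β-NADH, pH 7.4) for 10 min at 37 °C. Prewarmed 14 mM pyruvate added, and the fall in A340 was followed for 1 min as LDH activity. Mean ± SEM, ≥3 independent experiments.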

COc1cc(/C=C/C(=O)CC(=O)/C=C/c2ccc(O)c(OC)c2)ccc1O [CURCUMIN]
IC50 [1]: > 100 µM

C[As](O)O
inhibition (INH) [2]: Active

COc1cc(/C=C/C2=CC(=O)CC(c3ccc(O)c(OC)c3)O2)ccc1O (configuration not stated)
inhibition (INH) [3]: Active | inhibition (INH) [4]: Active | IC50 [5]: 13.5 µM | Activity (Aorta [6]): Non-Toxic | inhibition (INH) [7]: Active | inhibition (INH) [8]: Active | inhibition (INH) [9]: Dose-dependent effect | inhibition (INH) [10]: Active | IC50 [11]: 18.5 µM | inhibition (INH) ([11]; rat): Dose-dependent effect | IC50 [1]: 14.9 µM | pA2 [1]: 5.2 | inhibition (INH) ([1]; rat): Dose-dependent effect | Activity (Aorta [12]): Non-Toxic

COc1cc(/C=C/C(=O)CC(=O)/C=C/c2ccc(O)cc2)ccc1O
inhibition (INH) [8]: Active
